Measurements published in ChEMBL document CHEMBL3739408, “Antibacterial Prenylated Acylphloroglucinols from Psorothamnus fremontii” (J Nat Prod, 2015).
≈ marks a conversion by molar mass, not a printed value.

Legend:
Vero = experiment: Cytotoxicity against African green monkey Vero cells assessed as cell viability after 48 hrs by neutral red-based assay; conditions: Chlorocebus sabaeus
Method in brief: (§1)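 Mammalian cell lines from ATCC: human hepatic carcinoma HepG2, pig kidney epithelial LLC-PK1, and African green monkey kidney Vero. Highest test concentration was 50 μg/mL, and doxorubicin was the positive control at up to 10 μg/mL. IC50 was taken as the concentration giving 50% growth inhibition of the mammalian cells.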

Enterococcus faecalis [1] = experiment: Antibacterial activity against vancomycin-sensitive Enterococcus faecalis ATCC 29212 by plate reader analysis; format: functional, organism-based
Method in brief: (§2)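 Strains from ATCC; modified CLSI broth microdilution. Samples in DMSO were serially diluted in 20% DMSO–saline and plated in duplicate. Inocula were set by adjusting OD630 to give the final target CFU/mL. Methicillin and vancomycin were positive controls, with highest test concentrations of 50 and 20 μg/mL. IC50 is the 50% growth inhibition relative to controls, from curve fitting.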

Enterococcus faecium = experiment: Antibacterial activity against vancomycin-resistant Enterococcus faecium ATCC 700221 by plate reader analysis; format: functional, organism-based; method in brief: as §2
Staphylococcus aureus [2] = experiment: Antibacterial activity against methicillin-resistant Staphylococcus aureus ATCC 33591 by plate reader analysis; format: functional, organism-based; method in brief: as §2
Staphylococcus aureus [3] = experiment: Antibacterial activity against methicillin-sensitive Staphylococcus aureus ATCC 29213 by plate reader analysis; format: functional, organism-based; method in brief: as §2
Staphylococcus aureus [4] = experiment: Antibacterial activity against methicillin-resistant Staphylococcus aureus ATCC 1708 by plate reader analysis; format: functional, organism-based; method in brief: as §2
HepG2 = experiment: Cytotoxicity against human HepG2 cells assessed as cell viability after 48 hrs by neutral red-based assay; conditions: HepG2, 48 h; method in brief: as §1
Staphylococcus aureus [5] = experiment: Antibacterial activity against methicillin-resistant Staphylococcus aureus ATCC 1696 by plate reader analysis; format: functional, organism-based; method in brief: as §2
Enterococcus faecalis [6] = experiment: Antibacterial activity against low level vancomycin-resistant Enterococcus faecalis ATCC 51299 by plate reader analysis; format: functional, organism-based; method in brief: as §2
Staphylococcus aureus [7] = experiment: Antibacterial activity against methicillin-resistant Staphylococcus aureus ATCC 1717 by plate reader analysis; format: functional, organism-based; method in brief: as §2
LLC-PK1 = experiment: Cytotoxicity against pig LLC-PK1 cells assessed as cell viability after 48 hrs by neutral red-based assay; conditions: Sus scrofa, LLC-PK1, 48 h; method in brief: as §1

Row | SMILES | IC50 (Vero) | IC50 (Enterococcus faecalis [1]) | IC50 (Enterococcus faecium) | IC50 (Staphylococcus aureus [2]) | IC50 (Staphylococcus aureus [3]) | IC50 (Staphylococcus aureus [4]) | IC50 (HepG2) | IC50 (Staphylococcus aureus [5]) | IC50 (Enterococcus faecalis [6]) | IC50 (Staphylococcus aureus [7]) | IC50 (LLC-PK1)
1 | CC(C)=CCC1=C2OC(C)(C)CC3OC23C(=O)C(C(=O)C(C)C)=C1O (centres undefined) | 21 µg/mL (≈ 60.6 µM) | 5.3 µg/mL (≈ 15.3 µM) | 1.6 µg/mL (≈ 4.62 µM) | 1.4 µg/mL (≈ 4.04 µM) | 2.4 µg/mL (≈ 6.93 µM) | 8.6 µg/mL (≈ 24.8 µM) | 31 µg/mL (≈ 89.5 µM) | 8.8 µg/mL (≈ 25.4 µM) | 2.8 µg/mL (≈ 8.08 µM) | 1.6 µg/mL (≈ 4.62 µM) | 30 µg/mL (≈ 86.6 µM)
2 | CC1=C2OC(C)(C)CC3OC23C(=O)C(C(=O)C(C)C)=C1O (centres undefined) | – | – | – | 11.1 µg/mL (≈ 38 µM) | 10 µg/mL (≈ 34.2 µM) | – | – | – | – | – | –
3 | CCC(C)C(=O)C1=C(O)C(C)=C2OC(C)(C)CC3OC23C1=O (centres undefined) | – | – | – | 6.2 µg/mL (≈ 20.2 µM) | 5.6 µg/mL (≈ 18.3 µM) | – | – | – | – | – | –
4 | CN[C@@H](CC(C)C)C(=O)N[C@H]1C(=O)N[C@@H](CC(N)=O)C(=O)N[C@H]2C(=O)N[C@H]3C(=O)N[C@H](C(=O)N[C@@H](C(=O)O)c4cc(O)cc(O)c4-c4cc3ccc4O)[C@H](O)c3ccc(c(Cl)c3)Oc3cc2cc(c3O[C@H]2O[C@@H](CO)[C@H](O)[C@@H](O)[C@@H]2O[C@@H]2C[C@@](C)(N)[C@@H](O)[C@@H](C)O2)Oc2ccc(cc2Cl)[C@H]1O | – | 1.4 µg/mL (≈ 0.966 µM) | > 20 µg/mL | – | – | – | – | – | 3.3 µg/mL (≈ 2.28 µM) | – | –
5 | COc1cccc2c1C(=O)c1c(O)c3c(c(O)c1C2=O)C[C@@](O)(C(=O)CO)C[C@@H]3O[C@H]1C[C@H](N)[C@H](O)[C@H](C)O1 [DOXORUBICIN] | – | – | – | – | – | – | – | – | – | – | 0.5 µg/mL (≈ 0.92 µM)
6 | COc1cccc(OC)c1C(=O)N[C@@H]1C(=O)N2[C@@H]1SC(C)(C)[C@@H]2C(=O)O [METHICILLIN] | – | – | – | > 50 µg/mL | 0.5 µg/mL (≈ 1.31 µM) | 3.2 µg/mL (≈ 8.41 µM) | – | 3 µg/mL (≈ 7.89 µM) | – | 26.9 µg/mL (≈ 70.7 µM) | –
